Assays:
rat ASCT2 = molecular target: T1, rat ASCT2 (Rattus norvegicus, UniProt D3ZJ25); type: cell-based; settings: for Behaviour in anion current assay (inhibitor / substrate): rASCT2, direction of induced current
T1 sequence (D3ZJ25 1-555): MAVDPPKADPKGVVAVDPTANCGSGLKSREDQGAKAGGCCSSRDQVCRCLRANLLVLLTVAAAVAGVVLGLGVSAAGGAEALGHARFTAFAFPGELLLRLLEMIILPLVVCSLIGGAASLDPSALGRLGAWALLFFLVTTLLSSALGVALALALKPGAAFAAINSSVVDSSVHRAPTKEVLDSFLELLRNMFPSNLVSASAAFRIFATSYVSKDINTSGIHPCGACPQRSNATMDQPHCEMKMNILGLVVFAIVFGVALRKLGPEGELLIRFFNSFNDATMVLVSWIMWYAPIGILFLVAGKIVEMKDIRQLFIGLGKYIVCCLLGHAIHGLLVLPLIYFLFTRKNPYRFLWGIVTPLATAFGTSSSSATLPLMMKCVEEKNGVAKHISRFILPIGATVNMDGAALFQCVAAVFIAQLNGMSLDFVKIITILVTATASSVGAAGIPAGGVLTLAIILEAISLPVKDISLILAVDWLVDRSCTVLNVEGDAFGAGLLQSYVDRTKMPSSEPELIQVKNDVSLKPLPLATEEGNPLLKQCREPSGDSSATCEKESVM
Procedure, shortened: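 HEK293 cells cotransfected with rASCT2 and YFP cDNA; whole-cell recording 24–30 h later at 0 mV. External 140 mM NaCl, 2 mM MgCl2, 2 mM CaCl2, 10 mM HEPES pH 7.40; NaSCN pipette solution with 10 mM alanine. 1 mM L-alanine control; outward current = leak inhibition. Ki from Michaelis–Menten-like fit, including varied alanine; Imax from 1 mM response and Km. ≥4 repeats.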

hASCT2 = molecular target: T2, hASCT2 (Homo sapiens, UniProt Q15758); assay: Current recording in HEK293 cells expressing human ASCT2; type: cell-based
T2 sequence (Q15758 1-541): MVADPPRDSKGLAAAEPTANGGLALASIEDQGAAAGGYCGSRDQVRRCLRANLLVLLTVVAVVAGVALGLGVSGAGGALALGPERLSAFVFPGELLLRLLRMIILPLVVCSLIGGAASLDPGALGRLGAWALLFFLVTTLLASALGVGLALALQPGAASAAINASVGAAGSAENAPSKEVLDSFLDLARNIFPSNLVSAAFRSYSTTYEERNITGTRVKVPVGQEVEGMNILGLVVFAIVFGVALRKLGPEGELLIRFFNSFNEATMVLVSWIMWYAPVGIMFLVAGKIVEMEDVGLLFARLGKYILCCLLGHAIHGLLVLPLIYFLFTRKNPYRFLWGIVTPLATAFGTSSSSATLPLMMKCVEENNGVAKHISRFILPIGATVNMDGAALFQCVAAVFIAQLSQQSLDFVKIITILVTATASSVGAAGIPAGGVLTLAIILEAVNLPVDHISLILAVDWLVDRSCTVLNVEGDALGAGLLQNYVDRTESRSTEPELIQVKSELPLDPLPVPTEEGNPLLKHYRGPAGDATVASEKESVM

In the case of “4-fluorobenzene sulfonamide [Compound 9b]”, the “Imax, maximum current at saturating concentration” value (rat ASCT2; rASCT2, compared with current induced by 1 mM alanine) is reported as “highest outward current”.
With `NC[C@H](N)C(=O)O` [Compound 1, L-2,3-diaminopropionic acid] the “Behaviour in anion current assay (inhibitor / substrate)” value (rat ASCT2) was “properties of a transported substrate”.
In the case of `CS(N)(=O)=O` [Compound 2b, methanesulfonamide], the “Behaviour in anion current assay (inhibitor / substrate)” value (rat ASCT2) is reported as “borderline substrate-like properties”.
`C[C@H](N)C(=O)O` [alanine, L-alanine] was tested, and the “Current for saturating alanine in hASCT2” value (hASCT2) was < 20 pA.

Reference: publication PMC6400523 (The Journal of General Physiology, 2019)
